Experimental data from ChEMBL document CHEMBL5661979, “Pharmacological inhibition of BMK1 suppresses tumor growth through promyelocytic leukemia protein” (Cancer Cell, 2010).
Activity calls are given as the source filed them. The rule behind the calls is not given here.

Experiments:
[1] = target: Serine/threonine-protein kinase Chk2 (Homo sapiens, UniProt O96017); experiment: Inhibition of CHK2 in human HeLa cells lysate pre incubated for 15 mins followed by ADP acyl phosphate probe addition and measured after 10 mins by LC-MS/MS analysis; assay type: subcellular
[2] = target: Calcium/calmodulin-dependent protein kinase type II subunit delta (Homo sapiens, UniProt Q13557); experiment: Inhibition of CamK2d in human HeLa cells lysate at 2 uM pre incubated for 15 mins followed by ADP acyl phosphate probe addition and measured after 10 mins by LC-MS/MS analysis relative to control; assay type: subcellular; details: time 25.0 min
[3] = target: Casein kinase I isoform alpha (Homo sapiens, UniProt P48729); experiment: Inhibition of CK1alpha in human HeLa cells lysate at 10 uM pre incubated for 15 mins followed by ATP acyl phosphate probe addition and measured after 10 mins by LC-MS/MS analysis relative to control; assay type: subcellular; details: time 25.0 min
[4] = target: Ribosomal protein S6 kinase alpha-3 (Homo sapiens, UniProt P51812); experiment: Inhibition of RSK2 domain 2 in human HeLa cells lysate pre incubated for 15 mins followed by ATP acyl phosphate probe addition and measured after 10 mins by LC-MS/MS analysis; assay type: subcellular
[5] = target: DNA-dependent protein kinase catalytic subunit (Homo sapiens, UniProt P78527); experiment: Inhibition of PRKDC in human HeLa cells lysate at 10 uM pre incubated for 15 mins followed by ADP acyl phosphate probe addition and measured after 10 mins by LC-MS/MS analysis relative to control; assay type: subcellular; details: time 25.0 min
[6] = target: T1, Ribosomal protein S6 kinase alpha-1 (Homo sapiens, UniProt Q15418); experiment: Inhibition of RSK1 domain 2 K1 site in human HeLa cells lysate at 50 uM pre incubated for 15 mins followed by ADP acyl phosphate probe addition and measured after 10 mins by LC-MS/MS analysis relative to control; assay type: subcellular; details: time 25.0 min
[7] = target: Serine/threonine-protein kinase mTOR (Homo sapiens, UniProt P42345); experiment: Inhibition of FRAP in human HeLa cells lysate at 2 uM pre incubated for 15 mins followed by ATP acyl phosphate probe addition and measured after 10 mins by LC-MS/MS analysis relative to control; assay type: subcellular; details: time 25.0 min
[8] = target: T1, Ribosomal protein S6 kinase alpha-1; experiment: Inhibition of RSK1 domain 2 K1 site in human HeLa cells lysate at 10 uM pre incubated for 15 mins followed by ADP acyl phosphate probe addition and measured after 10 mins by LC-MS/MS analysis relative to control; assay type: subcellular; details: time 25.0 min
[9] = target: Serine/threonine-protein kinase ATR (Homo sapiens, UniProt Q13535); experiment: Inhibition of ATR in human HeLa cells lysate at 10 uM pre incubated for 15 mins followed by ATP acyl phosphate probe addition and measured after 10 mins by LC-MS/MS analysis relative to control; assay type: subcellular; details: time 25.0 min
How it was run: (§1)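 KiNativ-type profiling in HeLa lysate (5 mg/mL total protein). Lysate preincubated 15 min with inhibitor at 50, 10, 2, 0.8 or 0 μM, then ATP or ADP acylphosphate probe added (5 μM final) for 10 min. Reaction stopped with urea and analysed by targeted MS, using up to four fragment ions per kinase peptide-probe conjugate. % inhibition calculated against untreated lysate. Duplicate reactions.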

[10] = Inhibition of NEK6/7 in human HeLa cells lysate at 10 uM pre incubated for 15 mins followed by ADP acyl phosphate probe addition and measured after 10 mins by LC-MS/MS analysis relative to control; details: 25 min, condition cancer
[11] = target: Serine/threonine-protein kinase ULK3 (Homo sapiens, UniProt Q6PHR2); experiment: Inhibition of ULK3 in human HeLa cells lysate pre incubated for 15 mins followed by ATP acyl phosphate probe addition and measured after 10 mins by LC-MS/MS analysis; assay type: subcellular
[12] = Cmax in Sprague-Dawley rat at 2 mg/kg, po measured up to 8 hrs by LC-MS/MS analysis; assay type: ADME, organism-based; details: in vivo
How it was run: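 Sprague-Dawley rats given one intravenous dose or one oral dose of 2 mg/kg. Plasma drug concentrations were followed over time, with samples taken out to 8 hr after dosing. PK parameters (clearance, volume of distribution, half-life, oral bioavailability, Cmax) were calculated from these concentration–time data.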

[13] = target: Dual specificity protein kinase CLK3 (Homo sapiens, UniProt P49761); experiment: Inhibition of CLK3 in human HeLa cells lysate at 50 uM pre incubated for 15 mins followed by ADP acyl phosphate probe addition and measured after 10 mins by LC-MS/MS analysis relative to control; assay type: subcellular; details: time 25.0 min
Lewis lung carcinoma = experiment: Antitumor activity against PML knock down mouse LL2 cells allografted in C57Bl/6 mouse assessed as reduction tumor growth at 50 mg/kg, ip administered on day 7 post implantation measured after 17 days; assay type: functional, organism-based; details: time 10.0 day
[14] = target: Calcium/calmodulin-dependent protein kinase type II subunit gamma (Homo sapiens, UniProt Q13555); experiment: Inhibition of CAMK2g in human HeLa cells lysate at 10 uM pre incubated for 15 mins followed by ADP acyl phosphate probe addition and measured after 10 mins by LC-MS/MS analysis relative to control; assay type: subcellular; details: time 25.0 min; how it was run: as §1
[15] = target: Serine/threonine-protein kinase Nek7 (Homo sapiens, UniProt Q8TDX7); experiment: Inhibition of NEK7 in human HeLa cells lysate at 50 uM pre incubated for 15 mins followed by ADP acyl phosphate probe addition and measured after 10 mins by LC-MS/MS analysis relative to control; assay type: subcellular; details: time 25.0 min
Ephrin type-A receptor 2 = Ephrin type-A receptor 2 (Homo sapiens, UniProt P29317); experiment: Inhibition of EphA2 in human HeLa cells lysate at 10 uM pre incubated for 15 mins followed by ATP acyl phosphate probe addition and measured after 10 mins by LC-MS/MS analysis relative to control; assay type: subcellular; details: time 25.0 min
[16] = target: Tyrosine-protein kinase CSK (Homo sapiens, UniProt P41240); experiment: Inhibition of CSK in human HeLa cells lysate at 2 uM pre incubated for 15 mins followed by ATP acyl phosphate probe addition and measured after 10 mins by LC-MS/MS analysis relative to control; assay type: subcellular; details: time 25.0 min
[17] = Inhibition of MSK1/2 in human HeLa cells lysate at 2 uM pre incubated for 15 mins followed by ADP acyl phosphate probe addition and measured after 10 mins by LC-MS/MS analysis relative to control; details: 25 min, condition cancer
[18] = target: Tyrosine-protein kinase JAK1 (Homo sapiens, UniProt P23458); experiment: Inhibition of JAK1 domain 2 in human HeLa cells lysate pre incubated for 15 mins followed by ADP acyl phosphate probe addition and measured after 10 mins by LC-MS/MS analysis; assay type: subcellular
[19] = target: Serine-protein kinase ATM (Homo sapiens, UniProt Q13315); experiment: Inhibition of ATM in human HeLa cells lysate at 2 uM pre incubated for 15 mins followed by ADP acyl phosphate probe addition and measured after 10 mins by LC-MS/MS analysis relative to control; assay type: subcellular; details: time 25.0 min; how it was run: as §1

T1 sequence (Q15418 whole entry, the tested form may be a part): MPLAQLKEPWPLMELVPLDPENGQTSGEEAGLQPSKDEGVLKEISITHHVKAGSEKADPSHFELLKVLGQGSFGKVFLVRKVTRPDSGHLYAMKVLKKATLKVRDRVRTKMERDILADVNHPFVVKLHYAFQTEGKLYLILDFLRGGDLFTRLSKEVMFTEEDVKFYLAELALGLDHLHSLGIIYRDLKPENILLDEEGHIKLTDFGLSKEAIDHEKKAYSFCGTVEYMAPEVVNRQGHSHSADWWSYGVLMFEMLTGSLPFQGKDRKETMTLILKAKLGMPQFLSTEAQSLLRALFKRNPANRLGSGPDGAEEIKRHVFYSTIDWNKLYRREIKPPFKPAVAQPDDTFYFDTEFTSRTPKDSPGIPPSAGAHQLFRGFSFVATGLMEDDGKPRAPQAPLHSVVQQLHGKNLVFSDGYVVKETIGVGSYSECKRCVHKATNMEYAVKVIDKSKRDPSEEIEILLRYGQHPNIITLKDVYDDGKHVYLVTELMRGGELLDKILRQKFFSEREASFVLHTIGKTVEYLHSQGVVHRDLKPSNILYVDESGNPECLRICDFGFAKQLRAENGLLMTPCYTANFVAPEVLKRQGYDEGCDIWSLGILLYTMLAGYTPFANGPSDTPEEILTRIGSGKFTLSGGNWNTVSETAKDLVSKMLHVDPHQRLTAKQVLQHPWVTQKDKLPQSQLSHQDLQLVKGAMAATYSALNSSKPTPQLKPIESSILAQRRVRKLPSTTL
Sequence of Casein kinase I isoform alpha (P48729 2-337 limits assumed): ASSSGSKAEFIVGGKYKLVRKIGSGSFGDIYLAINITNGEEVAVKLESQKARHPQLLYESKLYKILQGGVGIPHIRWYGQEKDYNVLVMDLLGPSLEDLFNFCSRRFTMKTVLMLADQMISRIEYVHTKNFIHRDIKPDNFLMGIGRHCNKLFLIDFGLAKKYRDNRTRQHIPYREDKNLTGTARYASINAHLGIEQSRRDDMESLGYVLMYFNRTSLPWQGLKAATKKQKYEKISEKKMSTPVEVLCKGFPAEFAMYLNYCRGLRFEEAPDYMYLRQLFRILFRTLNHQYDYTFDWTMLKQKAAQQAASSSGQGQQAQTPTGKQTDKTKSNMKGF
Sequence of Serine/threonine-protein kinase Nek7 (Q8TDX7 whole entry, looked up): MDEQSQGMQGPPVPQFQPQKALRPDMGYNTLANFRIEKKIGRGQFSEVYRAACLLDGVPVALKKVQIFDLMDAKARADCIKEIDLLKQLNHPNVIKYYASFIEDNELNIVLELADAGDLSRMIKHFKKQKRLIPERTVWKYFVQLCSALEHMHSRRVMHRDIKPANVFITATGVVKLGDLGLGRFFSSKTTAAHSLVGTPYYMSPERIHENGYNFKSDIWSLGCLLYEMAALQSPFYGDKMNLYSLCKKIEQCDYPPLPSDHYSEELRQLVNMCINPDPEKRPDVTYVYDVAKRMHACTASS
Sequence of Ephrin type-A receptor 2 (P29317 whole entry): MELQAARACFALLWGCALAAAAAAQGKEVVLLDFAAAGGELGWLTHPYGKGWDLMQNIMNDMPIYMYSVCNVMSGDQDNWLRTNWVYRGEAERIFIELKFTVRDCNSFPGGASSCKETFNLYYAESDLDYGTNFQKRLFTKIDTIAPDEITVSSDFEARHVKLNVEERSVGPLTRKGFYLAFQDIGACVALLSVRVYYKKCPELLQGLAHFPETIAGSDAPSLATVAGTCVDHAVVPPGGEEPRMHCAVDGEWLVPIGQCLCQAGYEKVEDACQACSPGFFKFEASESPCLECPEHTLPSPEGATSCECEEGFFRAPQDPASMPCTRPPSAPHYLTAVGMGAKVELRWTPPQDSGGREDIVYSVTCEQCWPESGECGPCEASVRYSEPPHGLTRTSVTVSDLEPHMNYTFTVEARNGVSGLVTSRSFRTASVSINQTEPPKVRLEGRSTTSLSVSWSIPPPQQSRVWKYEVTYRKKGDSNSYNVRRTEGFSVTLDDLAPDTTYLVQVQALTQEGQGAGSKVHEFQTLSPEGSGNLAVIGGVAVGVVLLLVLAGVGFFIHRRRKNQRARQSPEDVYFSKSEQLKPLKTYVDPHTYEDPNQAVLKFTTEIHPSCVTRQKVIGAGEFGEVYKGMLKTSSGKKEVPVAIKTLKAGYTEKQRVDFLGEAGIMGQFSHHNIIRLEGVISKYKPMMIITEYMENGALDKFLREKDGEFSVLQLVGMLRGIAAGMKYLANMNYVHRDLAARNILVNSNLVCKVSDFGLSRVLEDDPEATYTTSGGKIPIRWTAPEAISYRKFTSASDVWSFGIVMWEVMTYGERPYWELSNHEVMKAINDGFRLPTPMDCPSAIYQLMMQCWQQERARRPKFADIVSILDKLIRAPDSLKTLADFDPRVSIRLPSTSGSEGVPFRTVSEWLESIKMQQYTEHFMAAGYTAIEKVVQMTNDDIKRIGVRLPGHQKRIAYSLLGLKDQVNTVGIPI
Sequence of Tyrosine-protein kinase JAK1 (P23458 whole entry, the tested form may be a part): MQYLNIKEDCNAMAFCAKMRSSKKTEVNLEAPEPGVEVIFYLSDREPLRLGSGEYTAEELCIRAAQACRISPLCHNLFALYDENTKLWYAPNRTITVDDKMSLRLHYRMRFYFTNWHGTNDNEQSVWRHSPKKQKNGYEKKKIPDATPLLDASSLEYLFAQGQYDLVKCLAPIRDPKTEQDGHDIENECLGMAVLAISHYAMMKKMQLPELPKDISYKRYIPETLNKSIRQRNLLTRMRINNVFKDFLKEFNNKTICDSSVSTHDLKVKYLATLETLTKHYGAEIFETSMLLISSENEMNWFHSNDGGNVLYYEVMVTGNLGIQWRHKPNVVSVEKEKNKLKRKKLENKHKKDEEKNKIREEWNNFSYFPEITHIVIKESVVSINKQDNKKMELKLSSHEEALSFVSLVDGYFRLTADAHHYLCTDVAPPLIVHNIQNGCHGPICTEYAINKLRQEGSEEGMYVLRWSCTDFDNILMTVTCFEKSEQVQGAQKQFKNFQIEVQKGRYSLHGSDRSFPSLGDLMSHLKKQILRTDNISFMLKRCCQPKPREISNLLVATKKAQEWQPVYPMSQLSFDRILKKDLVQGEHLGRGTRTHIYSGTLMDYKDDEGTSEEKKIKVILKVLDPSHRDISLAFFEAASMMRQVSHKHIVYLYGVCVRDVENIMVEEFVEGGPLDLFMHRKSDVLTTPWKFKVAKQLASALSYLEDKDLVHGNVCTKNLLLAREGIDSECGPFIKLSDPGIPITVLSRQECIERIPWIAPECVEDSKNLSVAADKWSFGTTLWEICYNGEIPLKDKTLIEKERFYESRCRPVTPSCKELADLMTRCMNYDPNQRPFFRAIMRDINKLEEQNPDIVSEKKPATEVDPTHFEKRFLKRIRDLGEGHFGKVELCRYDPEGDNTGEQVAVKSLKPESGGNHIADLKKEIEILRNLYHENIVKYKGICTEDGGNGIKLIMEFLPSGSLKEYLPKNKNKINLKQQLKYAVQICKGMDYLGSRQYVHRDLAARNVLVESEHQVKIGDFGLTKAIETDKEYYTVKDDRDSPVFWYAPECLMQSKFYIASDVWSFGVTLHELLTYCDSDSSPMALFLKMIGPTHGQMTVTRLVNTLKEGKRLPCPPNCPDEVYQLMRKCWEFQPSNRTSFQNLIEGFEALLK
Sequence of Serine/threonine-protein kinase ULK3 (Q6PHR2 whole entry): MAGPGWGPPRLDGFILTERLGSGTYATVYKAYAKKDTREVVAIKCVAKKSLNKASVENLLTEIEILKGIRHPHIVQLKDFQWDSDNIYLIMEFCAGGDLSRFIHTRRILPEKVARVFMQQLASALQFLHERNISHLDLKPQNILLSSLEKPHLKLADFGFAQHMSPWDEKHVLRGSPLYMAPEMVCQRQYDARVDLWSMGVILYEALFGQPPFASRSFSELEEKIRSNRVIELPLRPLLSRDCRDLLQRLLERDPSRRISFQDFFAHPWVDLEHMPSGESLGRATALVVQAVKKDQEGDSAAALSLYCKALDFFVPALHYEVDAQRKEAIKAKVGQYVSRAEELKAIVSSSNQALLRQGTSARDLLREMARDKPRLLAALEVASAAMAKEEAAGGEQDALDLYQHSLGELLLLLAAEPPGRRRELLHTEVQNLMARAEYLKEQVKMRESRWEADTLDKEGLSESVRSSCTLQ
Sequence of Dual specificity protein kinase CLK3 (P49761 whole entry, looked up): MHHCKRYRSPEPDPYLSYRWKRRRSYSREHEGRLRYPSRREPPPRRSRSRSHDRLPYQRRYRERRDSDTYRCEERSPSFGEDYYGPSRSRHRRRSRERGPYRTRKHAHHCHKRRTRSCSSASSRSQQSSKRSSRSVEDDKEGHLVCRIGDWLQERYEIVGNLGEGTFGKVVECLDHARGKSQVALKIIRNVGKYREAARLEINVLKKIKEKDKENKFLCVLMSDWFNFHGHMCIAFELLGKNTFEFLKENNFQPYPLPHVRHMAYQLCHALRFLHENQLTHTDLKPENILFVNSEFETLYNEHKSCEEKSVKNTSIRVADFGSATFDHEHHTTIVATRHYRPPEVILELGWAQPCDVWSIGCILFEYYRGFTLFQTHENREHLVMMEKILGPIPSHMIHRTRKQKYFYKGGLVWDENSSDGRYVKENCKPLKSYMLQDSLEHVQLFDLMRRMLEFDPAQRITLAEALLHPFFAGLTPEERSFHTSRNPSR
Sequence of Serine/threonine-protein kinase Chk2 (O96017 whole entry): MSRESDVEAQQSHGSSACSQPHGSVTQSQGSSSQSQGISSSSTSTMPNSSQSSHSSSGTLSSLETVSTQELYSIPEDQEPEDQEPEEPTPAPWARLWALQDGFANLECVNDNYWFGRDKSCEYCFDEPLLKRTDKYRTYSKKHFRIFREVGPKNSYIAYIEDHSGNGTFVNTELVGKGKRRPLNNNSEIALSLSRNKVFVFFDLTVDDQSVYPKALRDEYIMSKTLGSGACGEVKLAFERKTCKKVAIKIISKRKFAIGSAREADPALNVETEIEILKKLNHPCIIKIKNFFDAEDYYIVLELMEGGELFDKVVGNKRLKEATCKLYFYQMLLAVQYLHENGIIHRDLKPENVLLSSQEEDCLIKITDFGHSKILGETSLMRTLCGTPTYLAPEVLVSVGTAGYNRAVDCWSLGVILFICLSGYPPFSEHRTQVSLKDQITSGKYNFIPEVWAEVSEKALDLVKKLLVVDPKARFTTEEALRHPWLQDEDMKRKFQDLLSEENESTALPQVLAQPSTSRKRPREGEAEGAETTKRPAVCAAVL

Which results are given for `CCOc1cc(N2CCC(O)CC2)ccc1Nc1ncc2c(n1)N(C)c1ccccc1C(=O)N2C`?
IC50 [1]: > 50 µM; inhibition [2]: -6.5%; inhibition [3]: -7.9%; IC50 [4]: 49 µM; inhibition [5]: -4.8%; inhibition [6]: 63.8%; inhibition [7]: 4.6%; inhibition [8]: 23.4%; inhibition [9]: 6.7%; inhibition at 10 µM [10]: -11.8%; IC50 [11]: > 50 µM; Cmax [12]: 522 nM; inhibition [13]: 32.6%; Activity (Lewis lung carcinoma): inactive; inhibition [14]: -2.3%; inhibition [15]: -2.3%; inhibition (Ephrin type-A receptor 2): -3.9%; inhibition [16]: -4.4%; inhibition at 2 µM [17]: 23.1%; IC50 [18]: > 50 µM; inhibition [19]: 2.3%
